Assay outcomes (PubChem BioAssay)
An excerpt weighted towards active compounds, which were near 3.5% of everything screened.
WT yeast gro inh: growth inhibition of WT yeast, mitochondrial fusion screen; mitochondrial fusion phenotypic screen, WT strain; actives 2.1% (n = 190,000); inhibition, % at 10 µM; AID 1362; in the data active = inhibition above about 58%; tested in S. cerevisiae
MEKK3 PB1 HTS: MEKK3-MEK5 PB1 interaction, increase or decrease | binding response (% of control), % at 10 µM | actives 1.4% (n = 290,000) | bead-based flow cytometry, Alexa488-MEK5 binding to MEKK3; actives lie on both sides; 0 = blocked by unlabeled MEK5, 100 = vehicle;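 active = binding response more than 3 SD above or below the average of its plate-row segment, actives on both sides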;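 note: Alexa488 bead fluorescence after subtracting the streptavidin-only scavenger bead signal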
ABCB1 inh: inhibitors of human ABCB1 transporter, ABCG2 counter-screen | P08183 | CCRF-Adr cells, JC-1 efflux, flow cytometry | inhibition, % at 6.6 µM | actives 0.067% (n = 190,000) | AID 1326; in the data active = inhibition above about 40%;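 note: 0% = vehicle and 100% = reference inhibitor; higher value means more JC-1 retained so stronger ABCB1 efflux block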
MEKK2wt PB1 HTS: raises or lowers MEK5 binding to wildtype human MEKK2 PB1 domain; binding response (% of control), % at 10 µM; actives 1.1% (n = 290,000); Q9Y2U5; bead flow cytometry, Alexa488-MEK5 binding to MEKK2 WT; actives lie on both sides; in the data active = binding response below about 67% or above about 130%
MEKK2 mut-MEK5: signal of MEK5 binding to mutant human MEKK2 PB1 domain | bead flow cytometry, Alexa488-MEK5 binding to MEKK2 mutant | percent response, % at 10 µM | actives 0.35% (n = 290,000); in the data active = percent response above about 24%, passing the limit was not always enough
ABCG2 inh: blocks JC-1 efflux by human ABCG2 transporter; inhibition, % at 6.6 µM; actives 0.1% (n = 190,000); AID 1325; IgMXP3 cells, flow cytometry;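 active = inhibition above 80%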;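 note: 0% = DMSO and 100% = nicardipine control wells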
Target sequence (Q9UNQ0 whole entry, looked up): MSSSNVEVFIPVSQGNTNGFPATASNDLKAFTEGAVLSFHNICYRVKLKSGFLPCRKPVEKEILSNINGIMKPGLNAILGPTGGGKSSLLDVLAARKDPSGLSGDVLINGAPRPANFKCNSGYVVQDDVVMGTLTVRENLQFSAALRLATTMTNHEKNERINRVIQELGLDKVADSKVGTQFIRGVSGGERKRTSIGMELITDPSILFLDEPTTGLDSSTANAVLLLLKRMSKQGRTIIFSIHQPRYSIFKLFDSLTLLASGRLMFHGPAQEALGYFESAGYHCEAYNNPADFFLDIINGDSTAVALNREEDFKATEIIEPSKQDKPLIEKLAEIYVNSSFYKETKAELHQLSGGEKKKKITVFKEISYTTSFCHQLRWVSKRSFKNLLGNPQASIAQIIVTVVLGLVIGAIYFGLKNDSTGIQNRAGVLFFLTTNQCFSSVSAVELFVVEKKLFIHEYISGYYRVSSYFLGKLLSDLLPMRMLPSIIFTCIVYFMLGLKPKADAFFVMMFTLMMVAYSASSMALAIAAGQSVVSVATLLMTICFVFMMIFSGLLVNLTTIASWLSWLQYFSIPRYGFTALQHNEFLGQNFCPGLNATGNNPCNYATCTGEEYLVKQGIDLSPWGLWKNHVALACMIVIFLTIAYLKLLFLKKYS
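Test system: ABCG2 IgMXP3 and barcoded ABCB1 CCRF-Adr cell mix; Schedule: cells with compound and JC-1, 10 min at 25 °C, rotating, no wash; Technique: flow cytometry of retained JC-1 fluorescence; Measure: % inhibition of efflux relative to nicardipine and DMSO; Controls: nicardipine high and DMSO low controls.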
MEKK2wt confirm: raises or lowers MEK5 binding to wildtype human MEKK2, retest; shares compounds with MEKK3 PB1 HTS; bead flow cytometry, Alexa488-MEK5 binding to MEKK2 WT; actives lie on both sides; binding response (% of control), % at 10 µM; actives 2.4% (n = 5,900); AID 1892; in the data active = binding response below about 16% or above about 210%; inactive = in between
MEKK2mut confirm: signal of MEK5 binding to mutant human MEKK2, retest; shares compounds with MEKK3 PB1 HTS; bead flow cytometry, Alexa488-MEK5 binding to MEKK2 mutant; percent response, % at 10 µM; actives 2% (n = 5,900); AID 1893; in the data active = percent response mostly above about 71%, no sharp cut-off; inactive = mostly below about 38%;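 note: higher means compound restores mutant binding toward wildtype level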
MEKK3 confirm: MEKK3-MEK5 PB1 inhibition, single concentration confirmation; shares compounds with MEKK3 PB1 HTS; AID 1894; actives 1.8% (n = 5,900); bead flow cytometry, Alexa488-MEK5 binding to MEKK3; hits give low values; binding response (% of control), % at 10 µM;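 active = binding response below 72% of control, or above a set upper limit, though filed actives all read lower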;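 note: 100% = DMSO only wells and 0% = binding blocked by excess unlabeled MEK5; lower values mean stronger disruption of MEK5 binding to MEKK3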
Numbers without * were called inactive; · = no result given; ! = not active in a repeat; [ ] = another dose, or the depositor's remark.

SMILES	WT yeast gro inh	MEKK3 PB1 HTS	ABCB1 inh	MEKK2wt PB1 HTS	MEKK2 mut-MEK5	ABCG2 inh	MEKK2wt confirm	MEKK2mut confirm	MEKK3 confirm
O=C(Nc1ccccc1N1CCOCC1)c1cccnc1	-11	128*	0	112	2	1	106	0	104
C=CCNC(=O)c1cc2cccc(OC)c2oc1=O	-6	128*	0	113	0	3	114	8	109
C[n+]1cn(CC(O)COCc2ccccc2)c2ccccc21 (stereo not drawn)	12	·	1	·	·	1	·	·	·
Cc1cccc2sc(NC(=O)CN3C(=O)NC4(CCCC4)C3=O)nc12	·	97	·	95	-6	·	·	·	·
CC1Cc2ccccc2N1C1=CC(=O)CCC1 (stereo not drawn)	-13	0.0*[inhibitor]	-1	0.0*[inhibitor]	-47	1	108	9	106
Cc1ccc(S(=O)(=O)N2CCCCC2)cc1NC(=O)CSc1nncn1-c1ccccc1	20	95	0	·	107*	-2	107	7	104
Cc1ccccc1-n1c(=O)cc(N2CCN(C(=O)c3ccco3)CC2)[nH]c1=O	12	100	0	104	5	1	·	·	·
CSc1nc(NCCCO)c2c3c(sc2n1)CN(C)CC3	·	98	·	96	-4	·	·	·	·
CCNC(=S)N1CCN(C(c2ccccc2)c2ccccc2)CC1	51	93	0	93	-5	0	·	·	·
CCS(=O)(=O)c1ccc(O)c(NC(=O)COc2ccc(OC)cc2)c1	0	90	0	96	-2	8	·	·	·
CN(C)S(=O)(=O)c1cccc(NC(=O)CSc2nc3ccccc3n2-c2ccccc2)c1	19	153*	1	110	-1	2	104	-3	104
Cc1ccsc1/C=C(\C#N)C(=O)NCc1cccnc1	-6	104	1	107	2	11	·	·	·
CCN1CCN(C(=S)Nc2ccc3nc4n(c(=O)c3c2)CCCCC4)CC1	-8	106	1	108	6	9	·	·	·
CCCCc1ccc(NC(=O)N[C@@H](CC(C)C)C(=O)O)cc1	·	2.0*[inhibitor]	·	112	7	·	98	-8	97
COc1ccc(OC)c(-c2cc(C(F)(F)F)c3c(n2)sc2c(O)cc(=O)[nH]c23)c1	-4	69*[inhibitor]	0	91	-1	0	87	-9	91
CSc1ccc(NC(=O)NCCN2CCc3ccccc3C2)cc1	1	49*[inhibitor]	0	86	-20	2	132	17	107
COc1ccc(/C=N/NC(=O)CN(Cc2ccccc2)S(=O)(=O)c2ccc3c(c2)OCCO3)cc1	-6	106	1	97	2	9	·	·	·
COCCCNC(=O)C1Cc2cc(S(=O)(=O)N3CCCC3)ccc2N1C(C)=O (stereo not drawn)	·	104	·	104	8	·	·	·	·
C#CCOCCOCCOCCNc1nc(N2CCN(C(=O)[C@H](Cc3ccc(O)cc3)n3cc([C@@H](N)C(C)CC)nn3)CC2)nc(N2CCN(C(=O)[C@H](Cc3cc4ccccc4[nH]3)n3cc([C@@H](N)Cc4ccc(O)cc4)nn3)CC2)n1 (stereo partly drawn)	·	106	·	169*	6	·	241*	125*	113
CC(=O)N1c2ccc(S(=O)(=O)N3CCC(C(=O)Nc4cccc(C(F)(F)F)c4)CC3)cc2CC1C (stereo not drawn)	·	101	·	100	3	·	·	·	·
Cc1cccc(COCC(CC(C)C)N2CCN(C(=O)c3ccc(C(F)(F)F)cc3)CCC2=O)c1 (stereo not drawn)	44	91	3	95	-3	7	·	·	·
O=C(N/N=C/c1ccc2ncccc2c1)c1cc(-c2cccs2)nc2ccccc12	·	35*[inhibitor]	·	30*[inhibitor]	-12	·	100	2	105
Fc1ccc(CCNC(=S)Nc2ccc(F)cc2)cc1	19	97	0	114	0	7	·	·	·
Cc1ccccc1CSCC(=O)NCCSc1ccccn1	-7	72	1	72	-15	7	·	·	·
COc1cc(/C=C2\SC(=S)N(CC(=O)Nc3ccc(O)cc3)C2=O)cc(OC)c1OC	-2	67*[inhibitor]	-1	51	90*	-2	87	-12	97
SMILES	WT yeast gro inh	MEKK3 PB1 HTS	ABCB1 inh	MEKK2wt PB1 HTS	MEKK2 mut-MEK5	ABCG2 inh	MEKK2wt confirm	MEKK2mut confirm	MEKK3 confirm
Cn1c(=O)c2[nH]c(CNCc3ccccc3Cl)nc2n(C)c1=O	8	102	0	102	0	2	·	·	·
CN(C)CCCN(C(=O)COc1ccccc1)c1nc2ccc(Cl)cc2s1	26	105	0	167*	32	7	154	20	106
CN1CCC(=C2c3ccccc3CCc3sccc32)CC1	12	116	·	155*!	15	1	126	16	95
O=C(CSc1nc2c(sc3ccccc32)c(=O)n1Cc1ccco1)NCC1CCCO1 (stereo not drawn)	3	2.0*[inhibitor]	2	3.0*[inhibitor]	-21	6	107	8	110
CCc1cc(=O)oc2cc(C)cc(OCC(=O)C(C)(C)C)c12	-6	72*[inhibitor]	1	70	-23	3	101	-1	103
O=C(O)C(Cc1ccc(Cl)cc1)Sc1nc2ccccc2[nH]1 (stereo not drawn)	·	102	·	102	2	·	·	·	·
COc1ccc(S(=O)(=O)N2CCN(CC(=O)NC3CC3)CC2)cc1	·	99	·	105	6	·	·	·	·
CCOC(=O)C1CCN(C(=O)c2c(-c3c(F)cccc3Cl)noc2C)CC1	-11	127*	2	115	8	3	100	-6	101
O=C(/C=C/c1ccccc1Cl)NCCCn1ccnc1	·	105	·	109	8	·	·	·	·
CC(C)[C@H](NC(=O)N1CCn2c1nc1ccccc12)C(=O)NC1CCCCC1	·	95	·	94	-6	·	·	·	·
CN(Cc1ccccc1)C(=O)C1CCC(CNS(=O)(=O)c2cccc3cccnc23)CC1 (stereo not drawn)	·	131*	·	119	26	·	106	2	99
CN(C)c1ccc(/C=N\Nc2nc(-c3ccccc3)cc(=O)[nH]2)cc1	4	59*[inhibitor]	-1	97	-1	-7	91	-12	90
Cc1ccc(S(=O)(=O)NCC(C)NS(=O)(=O)c2ccc(C)cc2)cc1 (stereo not drawn)	-11	108	0	109	2	4	·	·	·
Cc1ccc(Nc2nc(NCCCN3CCOCC3)nc(N)c2[N+](=O)[O-])cc1C	27	106	4	148*	21	25	131	15	102
